Screening data deposited in PubChem BioAssay by several laboratories.
PostGolgi yeast – phenotypic screen on post-Golgi transport, primary screen. post-Golgi transport phenotypic cell assay. inhibition, % at 10 µM. 98,000 tested, 0.9% active. AID 739, 2007;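 note: yeast cells grown in 1536-well plates; yeast grown about 18 h at 30C before absorbance read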
E coli WT exp – growth inhibitors of wild-type E. coli, primary screen, strain BW25113, expanded library, OD600; growth inhibition, % at 100 µM; AID 710, 2007; 98,000 tested, 0.15% active; OD600 absorbance;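 active = growth inhibition above about 50% at one test dose, limit read from the data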;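 note: growth measured after 20 h incubation at 37 °C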
hDAT+cocaine – changed hDAT dopamine uptake under cocaine IC80, either direction, primary screen, cocaine antagonist project, cell-based, LLC-PK1 hDAT, [14C]-dopamine uptake, MLSMR | LLC-PK1 hDAT cells, [14C]-dopamine uptake with cocaine IC80; actives deviate in either direction | B-score at 10 µM | 110,000 tested, 1.3% active;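 active = Z score or B-score, a plate-position-corrected score, falls beyond the plate's 99.7% confidence bounds, in either direction; inactive = both scores lie inside the 99.7% bounds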;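 note: scored against the spread of the other compound wells on the same plate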
Target sequence (Q01959 whole entry, looked up): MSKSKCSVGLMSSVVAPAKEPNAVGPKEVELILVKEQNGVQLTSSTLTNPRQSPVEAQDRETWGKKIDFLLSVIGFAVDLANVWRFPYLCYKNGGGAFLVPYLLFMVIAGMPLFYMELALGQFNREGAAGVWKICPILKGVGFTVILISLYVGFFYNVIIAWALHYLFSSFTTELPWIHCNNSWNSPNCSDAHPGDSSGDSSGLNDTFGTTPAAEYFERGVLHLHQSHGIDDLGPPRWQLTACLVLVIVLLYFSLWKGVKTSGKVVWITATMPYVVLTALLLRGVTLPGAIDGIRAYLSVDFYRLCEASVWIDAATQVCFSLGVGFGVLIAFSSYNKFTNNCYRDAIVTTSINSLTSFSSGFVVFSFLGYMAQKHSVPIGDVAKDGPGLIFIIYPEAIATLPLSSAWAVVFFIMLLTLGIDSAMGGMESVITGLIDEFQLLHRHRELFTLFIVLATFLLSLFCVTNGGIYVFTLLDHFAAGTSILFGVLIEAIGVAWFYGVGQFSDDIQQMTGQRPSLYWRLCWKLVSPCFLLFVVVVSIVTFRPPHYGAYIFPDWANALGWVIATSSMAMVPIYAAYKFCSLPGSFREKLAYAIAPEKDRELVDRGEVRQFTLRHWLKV
Ecoli tolC – growth inhibitors of E. coli tolC mutant, primary screen, strain BW25113 ΔtolC::kan, 384-well; growth inhibition, % at 10 µM (by protocol); AID 573, 2007; 65,000 tested, 2.2% active; OD615;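 active = growth inhibition at or above a cutoff equal to the mean over every tested compound plus 3 SD, cut at about 60% in these data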;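 note: growth measured after 20 h incubation at 37 °C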
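System: E. coli ΔtolC::kan strain BW25113; Buffer or medium: LB broth supplemented with 50 µg/mL kanamycin; Compound: 10 µM final, single dose; Incubation: bacterial growth with compound for 20 h at 37 °C; Signal: A615 absorbance measurement; Evaluation: growth inhibition in percent.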
PostGolgi ctrl – growth inhibition of yeast control strain, primary screen, counter-screen for post-Golgi transport modulator project. 98,000 tested, 5% active. AID 738, 2007. inhibition, % at 10 µM. efflux-deficient yeast background strain, growth absorbance A615, 16 h
D1 allo mod – D1 CRE-luciferase signal change, two-sided – cell-based, HEK293 D1, dopamine EC30, D1 allosteric modulator project, primary screen. D(1A) dopamine receptor (Homo sapiens), P21728. dopamine EC30 potentiation; actives deviate in either direction. B-score at 10 µM. 58,000 tested, 5.9% active;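 active = luminescence count or its row- and column-corrected plate score outside the 99.7% band of the plate's sample wells, on either side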
* hit, by the source's call; / = no result given. A selection: hits, their analogues and other compounds. The true share with any hit is near 9.3%. Cut-off read from the data, not from the text of the source, unless noted: active = inhibition above about 30%; inactive = the rest.

SMILES | PostGolgi yeast | E coli WT exp | hDAT+cocaine | Ecoli tolC | PostGolgi ctrl | D1 allo mod
O=C(c1cc2c(=O)oc3ccccc3c2s1)N1CCN(c2ccccn2)CC1 | / | / | / | 22.0 | / | -0.0371
CCOC(=O)/C(C#N)=C1/SC(CC)C(=O)N1c1ccc(C)cc1 (configuration not stated) | -8.8 | -3.0 | -2.8* | -5.1 | -0.7 | 2.69
O=C(CCn1c(=O)[nH]c2ccsc2c1=O)Nc1ccc(F)c(F)c1 | 3.8 | -6.0 | -0.86 | / | 4.8 | /
Cc1cc(NCCCn2ccnc2)n2ncc(-c3ccccc3)c2n1 | 18.6 | 11.0 | 0.437 | 23.4 | 38.1* | -6.44*
Cc1ccc(N2C(=O)/C(=C\c3ccco3)SC2=S)cc1 | -5.9 | -8.0 | -0.502 | / | 32.0* | /
Cc1ccc(Nc2nc(CSc3nnnn3-c3ccccc3)cs2)cc1 | 14.3 | -20.0 | 1.42 | 94.2* | 34.4* | /
CCCCCOCC(O)CCC(=O)NN (configuration not stated) | -5.3 | 2.0 | -0.696 | / | 2.4 | /
Cc1ccc(S(=O)(=O)CC(=O)N(C)C)cc1 | 1.0 | 2.0 | 0.00217 | -14.4 | 12.3 | -0.0546
Cc1sc2nc(CN3CCOCC3)nc(Oc3ccc(NC(=O)c4ccco4)cc3)c2c1C | 4.6 | 0.0 | 1.65 | -6.8 | 28.6 | 0.779
O=C(N/C(=C/c1ccco1)C(=O)N1CCCCC1)c1cccs1 | -7.1 | -1.0 | -0.737 | / | 27.0 | /
CCc1[nH]c(=O)c(C#N)c2c1CCCC2 | 8.1 | -4.0 | / | 5.3 | 31.6* | /
COc1ccc(S(=O)(=O)NCc2ccco2)c2ccccc12 | 3.9 | -11.0 | -0.0525 | 21.0 | 34.4* | 1.46
CCC1Sc2ccccc2N(CC(=O)NCCC2=CCCCC2)C1=O (configuration not stated) | -0.7 | -7.0 | 1.22 | / | 36.7* | /
CCOC(=O)C1=C(C)NC(=O)NC1c1cc(Br)c(O)c(OC)c1 (configuration not stated) | 0.2 | 5.0 | 1.12 | 9.5 | 16.2 | 0.126
FC(F)(F)c1cccc(Sc2cc(C(F)(F)F)nc(-c3ccccn3)n2)c1 | -10.2 | -4.0 | -0.0612 | / | 42.3* | /
COC(=O)c1cc(OC)c(OC)cc1NC(=O)CSc1ccccc1 | -1.4 | -1.0 | -0.0411 | / | 43.4* | /
O=C(c1nn(Cc2ccccc2)c(=O)c2ccccc12)N1CCN(C/C=C/c2ccccc2)CC1 | -1.0 | -1.0 | 4.05* | / | 5.8 | /
C=CCOC(=O)C1=C[C@@H](c2ccc(C(F)(F)F)cc2)C[C@@H](OCc2ccc(CO)cc2)O1 | / | / | 0.791 | / | / | /
Cc1cccc(C)c1NC(=O)C(NC=O)c1ccccc1Cl (configuration not stated) | 7.5 | -3.0 | -0.974 | / | 30.6* | /
COc1cc(SC)ccc1C(=O)NCc1ccc(C)cc1 | 44.2* | 9.0 | 1.97 | / | 23.7 | /
COC(=O)CSc1nnc(SCc2ccc(OC)cc2)s1 | -1.6 | -9.0 | / | -14.2 | 4.2 | -2.3*
Clc1cccc(-c2cc3nc4c(c(N5CCN(c6cnccn6)CC5)n3n2)CCCC4)c1 | / | / | 0.489 | / | / | /
Cc1cccc(NC(=O)Cn2cnc3ccccc3c2=O)c1C | -1.1 | -3.0 | -0.95 | / | -0.8 | /
CCOC(=O)c1ccc(S(=O)(=O)Nc2ccc3cn[nH]c3c2)cc1 | -5.0 | 13.0 | -0.892 | / | -5.8 | /
Cc1ccc(Nc2ncccc2C(=O)NCc2cccs2)c(C)c1 | -2.0 | -22.0 | / | / | 44.1* | /
CCOc1ccccc1N/C=C/C(=O)C(C)(C)C | -17.7 | -4.0 | -0.818 | -0.5 | 32.9* | -0.134
CC(=O)c1cc(F)c(N2CCN(C(=O)c3ccco3)CC2)cc1C | -5.2 | -4.0 | -0.0597 | 18.8 | 12.7 | -0.446
